Converted amounts (≈) assume the structure as drawn.
What was measured:
[1] = system: Rattus norvegicus; experiment: Effect on the spontaneous locomotor activity of rats at 0-15 min upon po administration of the compounds at a dose of 30 mg/kg; assay type: functional
Method in brief: (§1)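 Rats were given test agent or methylcellulose vehicle (ip or po, per line), with treatments in random order. 30 min after dosing, each rat went into an individual circular activity chamber. Locomotion was counted as photocell-beam interruptions, recorded at 15 and 60 min from test start and reported as mean counts ± SEM.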

[2] = system: Rattus norvegicus; experiment: Effect on the spontaneous locomotor activity of rats at 0-15 min upon ip administration of the compounds at a dose of 1 mg/kg; assay type: functional; details: route intraperitoneal; method in brief: as §1
[3] = system: Streptococcus pyogenes; experiment: The in vitro antibacterial activity as minimum inhibitory concentration against Streptococcus pyogenes 2548 INDUC; assay type: functional
Method in brief: (§2)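 Agar dilution: organisms grown overnight in BHI broth at 36 °C. Two-fold dilutions of a 2000 μg/mL stock were made in BHI agar, giving 200 to 0.005 μg/mL final. Plates were inoculated with about 10^4 organisms and incubated 18 h at 36 °C. MIC is the lowest concentration with no visible growth.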

[4] = system: Staphylococcus aureus; experiment: The in vitro antibacterial activity as minimum inhibitory concentration against Staphylococcus aureus ATCC 6538P; assay type: functional; method in brief: as §2
[5] = system: Pseudomonas aeruginosa; experiment: Median dose against Pseudomonas aeruginosa A5007 in mouse after peroral administration at a dose of 100xLD50 in TEST 2.; assay type: functional; details: po
Method in brief: (§3)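 CF-1 female mice (~20 g) were infected ip with 0.5 mL of an 18-h BHI broth culture diluted in 5% (w/v) hog gastric mucin to the stated multiple of LD50. The HCl salt was dissolved in distilled water and given sc or po, with the total dose split equally at 1 and 5 h post-infection. Groups of 10 mice received at least three dose levels; ten infected mice were left untreated. Deaths were recorded daily for 6 days. ED50 came from day-6 cumulative mortality using the trimmed logit method.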

[6] = system: Escherichia coli; experiment: The in vitro antibacterial activity as minimum inhibitory concentration against Escherichia coli DC-2; assay type: functional
Method in brief: (§4)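 Agar dilution in BHI agar. Organisms were grown overnight in BHI broth at 36 °C. Two-fold dilutions gave test concentrations from 200 to 0.005 μg/mL. Plates were inoculated with ~10^4 organisms and incubated 18 h at 36 °C. MIC was the lowest concentration with no visible growth.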

[7] = system: Burkholderia cepacia; experiment: The in vitro antibacterial activity as minimum inhibitory concentration against Pseudomonas cepacia 2961; assay type: functional; method in brief: as §4
[8] = system: Pseudomonas aeruginosa; experiment: The in vitro antibacterial activity as minimum inhibitory concentration against Pseudomonas aeruginosa A5007; assay type: functional; method in brief: as §4
[9] = system: Pseudomonas aeruginosa; experiment: Median dose against Pseudomonas aeruginosa A5007 in mouse after subcutaneous administration at a dose of 100xLD50 in TEST 2.; assay type: functional; details: sc; method in brief: as §3
[10] = system: Pseudomonas aeruginosa; experiment: Median dose against Pseudomonas aeruginosa A5007 in mouse after peroral administration at a dose of 100xLD50 in TEST 1.; assay type: functional; details: po; method in brief: as §3
[11] = system: Streptococcus pneumoniae; experiment: Median dose against Streptococcus pneumoniae 6303 in mouse after subcutaneous administration at a dose of 100xLD50 in TEST 1.; assay type: functional; details: sc; method in brief: as §3
[12] = system: Staphylococcus aureus; experiment: Median dose against Staphylococcus aureus NCTC 10649 in mouse after peroral administration at a dose of 100xLD50 in TEST 1.; assay type: functional; details: po; method in brief: as §3
[13] = system: Pseudomonas aeruginosa; experiment: The in vitro antibacterial activity as minimum inhibitory concentration against Pseudomonas aeruginosa K799/61; assay type: functional; method in brief: as §4
[14] = system: Escherichia coli; experiment: The in vitro antibacterial activity as minimum inhibitory concentration against Escherichia coli KNK437; assay type: functional; method in brief: as §4
[15] = system: Micrococcus luteus; experiment: The in vitro antibacterial activity as minimum inhibitory concentration against Micrococcus luteus ATCC 4698; assay type: functional; method in brief: as §4
[16] = Compound was tested for its water solubility at pH 7.5; assay type: physicochemical; details: aqueous, pH 7.5, pH 7.5
Method in brief: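 Solubility measured by adding excess drug to a fixed volume of 0.05 M pH 7.5 potassium phosphate buffer at ambient temperature.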

[17] = Compound was tested for its water solubility in water.; assay type: ADME; details: read-out: S
Method in brief: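 Solubility measured by adding excess drug to a fixed volume of distilled water at ambient temperature.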

[18] = system: Streptococcus pyogenes; experiment: The in vitro antibacterial activity as minimum inhibitory concentration against Streptococcus pyogenes EES61; assay type: functional; method in brief: as §2
[19] = system: Klebsiella aerogenes; experiment: The in vitro antibacterial activity as minimum inhibitory concentration against Enterobacter aerogenes ATCC 13048; assay type: functional; method in brief: as §4
[20] = system: Streptococcus pneumoniae; experiment: Median dose against Streptococcus pneumoniae 6303 in mouse after peroral administration at a dose of 100xLD50 in TEST 1.; assay type: functional; details: po; method in brief: as §3
[21] = system: Escherichia coli; experiment: The in vitro antibacterial activity as minimum inhibitory concentration against Escherichia coli H-560; assay type: functional; method in brief: as §4
[22] = system: Pseudomonas aeruginosa; experiment: Median dose against Pseudomonas aeruginosa A5007 in mouse after subcutaneous administration at a dose of 100xLD50 in TEST 1.; assay type: functional; details: sc; method in brief: as §3
[23] = system: Escherichia coli; experiment: Median dose against Escherichia coli Juhl cumulative mortalities in mouse after peroral administration at a dose of 100xLD50 in TEST 1.; assay type: functional; details: po
Method in brief: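 Female CF-1 mice (~20 g) were challenged ip with 0.5 mL of 18-h BHI culture diluted in 5% hog gastric mucin to 100× LD50 (LD50 by Reed–Muench). Oral doses in distilled water were split equally at 1 and 5 h post-infection, with ≥3 dose levels and 10 mice each, plus untreated controls. ED50 was derived from day-6 cumulative mortality by trimmed logit.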

[24] = system: Staphylococcus epidermidis; experiment: The in vitro antibacterial activity as minimum inhibitory concentration against Staphylococcus epidermidis 3519; assay type: functional; method in brief: as §2
[25] = system: Escherichia coli; experiment: The in vitro antibacterial activity as minimum inhibitory concentration against Escherichia coli Juhl; assay type: functional; method in brief: as §4
[26] = system: Acinetobacter; experiment: The in vitro antibacterial activity as minimum inhibitory concentration against Acinetobacter sp. CMX 669; assay type: functional; method in brief: as §4
[27] = system: Staphylococcus aureus; experiment: The in vitro antibacterial activity as minimum inhibitory concentration against Staphylococcus aureus CMX 553; assay type: functional; method in brief: as §2
[28] = system: Staphylococcus aureus; experiment: Median dose against Staphylococcus aureus NCTC 10649 in mouse after subcutaneous administration at a dose of 100xLD50 in TEST 1.; assay type: functional; details: sc; method in brief: as §3
[29] = system: Streptococcus equinus; experiment: The in vitro antibacterial activity as minimum inhibitory concentration against Streptococcus bovis A5169; assay type: functional; method in brief: as §2
[30] = system: Pseudomonas aeruginosa; experiment: The in vitro antibacterial activity as minimum inhibitory concentration against Pseudomonas aeruginosa BMH10; assay type: functional; method in brief: as §4
[31] = system: Providencia stuartii; experiment: The in vitro antibacterial activity as minimum inhibitory concentration against Providencia stuartii CMX 640; assay type: functional; method in brief: as §4
[32] = system: Enterococcus faecium; experiment: The in vitro antibacterial activity as minimum inhibitory concentration against Enterococcus faecium ATCC 8043; assay type: functional; method in brief: as §4
[33] = system: Staphylococcus aureus; experiment: The in vitro antibacterial activity as minimum inhibitory concentration against Staphylococcus aureus A5177; assay type: functional; method in brief: as §2
[34] = system: Escherichia coli; experiment: Median dose against Escherichia coli Juhl in mouse after subcutaneous administration at a dose of 100xLD50 in TEST 1.; assay type: functional; details: sc; method in brief: as §3
[35] = system: Streptococcus pyogenes; experiment: The in vitro antibacterial activity as minimum inhibitory concentration against Streptococcus pyogenes 930 Const; assay type: functional; method in brief: as §2
[36] = system: Escherichia coli; experiment: Median dose against Escherichia coli Juhl in mouse after peroral administration at a dose of 100xLD50 in TEST 2.; assay type: functional; details: po; method in brief: as §3
[37] = system: Escherichia coli; experiment: The in vitro antibacterial activity as minimum inhibitory concentration against Escherichia coli SS; assay type: functional; method in brief: as §4
[38] = Partition coefficient in octanol/water at pH 7.5 buffer.; assay type: physicochemical
[39] = system: Escherichia coli; experiment: Median dose against Escherichia coli Juhl in mouse after subcutaneous administration at a dose of 100xLD50 in TEST 2.; assay type: functional; details: sc; method in brief: as §3
[40] = system: Staphylococcus aureus; experiment: The in vitro antibacterial activity as minimum inhibitory concentration against Staphylococcus aureus 45 RAR2; assay type: functional; method in brief: as §4
[41] = system: Streptococcus agalactiae; experiment: The in vitro antibacterial activity as minimum inhibitory concentration against Streptococcus agalactiae CMX 508; assay type: functional; method in brief: as §2
[42] = system: Klebsiella pneumoniae; experiment: The in vitro antibacterial activity as minimum inhibitory concentration against Klebsiella pneumoniae ATCC 8045; assay type: functional; method in brief: as §4
[43] = system: Staphylococcus aureus; experiment: Median dose against Staphylococcus aureus NCTC 10649 in mouse after subcutaneous administration at a dose of 100xLD50 in TEST 2.; assay type: functional; details: sc; method in brief: as §3
[44] = system: Staphylococcus aureus; experiment: Median dose against Staphylococcus aureus NCTC 10649 in mouse after peroral administration at a dose of 100xLD50 in TEST 2.; assay type: functional; details: po; method in brief: as §3
[45] = system: Pseudomonas aeruginosa; experiment: The in vitro antibacterial activity as minimum inhibitory concentration against Pseudomonas aeruginosa K799/WT; assay type: functional; method in brief: as §4
[46] = system: Staphylococcus aureus; experiment: The in vitro antibacterial activity as minimum inhibitory concentration against Staphylococcus aureus 45; assay type: functional; method in brief: as §4
[47] = system: Micrococcus luteus; experiment: The in vitro antibacterial activity as minimum inhibitory concentration against Micrococcus luteus ATCC 9341; assay type: functional; method in brief: as §4
[48] = system: Rattus norvegicus; experiment: Effect on the spontaneous locomotor activity of rats at 0-15 min upon ip administration of the compounds at a dose of 15 mg/kg; assay type: functional; details: route intraperitoneal
Method in brief: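 Rats were dosed ip; methylcellulose served as vehicle, and treatments were assigned randomly. Thirty minutes after dosing, each rat was placed in its own circular activity chamber. Activity was counted as photocell beam interruptions and recorded at 15 and 60 min after the test started. Values are mean counts ± SEM.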

SMILES: CCn1cc(C(=O)O)c(=O)c2cc3c(cc21)OCO3 [OXOLINIC ACID]
- Mean activity counts [1]: 972

SMILES: CN[C@@H](C)Cc1ccccc1 [METHAMPHETAMINE]
- Mean activity counts [2]: 1462

SMILES: CC1CN(c2cc3c(cc2F)c(=O)c(C(=O)O)cn3-c2ccc(F)cc2F)CCN1 (stereo not drawn) [TEMAFLOXACIN]
- MIC [3]: 0.39 µg/mL (≈ 0.934 µM)
- MIC [4]: 0.1 µg/mL (≈ 0.24 µM)
- ED50 [5]: 26.6 mg/kg
- MIC [6]: 0.39 µg/mL (≈ 0.934 µM)
- MIC [7]: 12.5 µg/mL (≈ 29.9 µM)
- MIC [8]: 0.39 µg/mL (≈ 0.934 µM)
- ED50 [9]: 12.5 mg/kg
- ED50 [10]: 26.6 mg/kg
- ED50 [11]: 6.2 mg/kg
- ED50 [12]: 6 mg/kg
- MIC [13]: 0.05 µg/mL (≈ 0.12 µM)
- MIC [14]: 0.39 µg/mL (≈ 0.934 µM)
- MIC [15]: 1.56 µg/mL (≈ 3.74 µM)
- solubility [16]: 670 µg/mL (≈ 1610 µM)
- solubility [17]: 6500 µg/mL (≈ 15600 µM)
- MIC [18]: 0.39 µg/mL (≈ 0.934 µM)
- MIC [19]: 0.1 µg/mL (≈ 0.24 µM)
- ED50 [20]: 10.2 mg/kg
- MIC [21]: 0.05 µg/mL (≈ 0.12 µM)
- ED50 [22]: 10.3 mg/kg
- ED50 [23]: 3.7 mg/kg
- MIC [24]: 0.2 µg/mL (≈ 0.479 µM)
- MIC [25]: 0.05 µg/mL (≈ 0.12 µM)
- MIC [26]: 0.1 µg/mL (≈ 0.24 µM)
- MIC [27]: 0.2 µg/mL (≈ 0.479 µM)
- ED50 [28]: 1.5 mg/kg
- MIC [29]: 1.56 µg/mL (≈ 3.74 µM)
- MIC [30]: 0.39 µg/mL (≈ 0.934 µM)
- MIC [31]: 3.1 µg/mL (≈ 7.43 µM)
- MIC [32]: 0.78 µg/mL (≈ 1.87 µM)
- MIC [33]: 0.2 µg/mL (≈ 0.479 µM)
- ED50 [34]: 0.5 mg/kg
- MIC [35]: 0.78 µg/mL (≈ 1.87 µM)
- ED50 [36]: 5 mg/kg
- MIC [37]: 0.005 µg/mL (≈ 0.012 µM)
- logD [38]: -0.29
- ED50 [39]: 0.6 mg/kg
- MIC [40]: 0.39 µg/mL (≈ 0.934 µM)
- MIC [41]: 0.78 µg/mL (≈ 1.87 µM)
- MIC [42]: 0.05 µg/mL (≈ 0.12 µM)
- ED50 [43]: 1.3 mg/kg
- ED50 [44]: 3.2 mg/kg
- MIC [45]: 0.39 µg/mL (≈ 0.934 µM)
- MIC [46]: 0.2 µg/mL (≈ 0.479 µM)
- MIC [47]: 3.1 µg/mL (≈ 7.43 µM)

SMILES: CN(C)CCCN1c2ccccc2Sc2ccc(Cl)cc21 [CHLORPROMAZINE]
- Mean activity counts [48]: 31
